Compounds with a hit are over-represented: about 2.4% of the library has one in this group of screens.
SIAE inh – human SIAE inhibition, primary screen | 0.69% of 370,000 active | inhibition, % at 9.66 µM | SIAE FP-Rh probe binding, fluorescence polarization | AID 1053197;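 active = inhibition above a cutoff: mean of compounds within the control limits plus 3 SD of those, cut at about 17% in these data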;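 also: 0% = plate median of compound wells and 100% = probe without SIAE protein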
Target sequence (Q9HAT2 whole entry, looked up): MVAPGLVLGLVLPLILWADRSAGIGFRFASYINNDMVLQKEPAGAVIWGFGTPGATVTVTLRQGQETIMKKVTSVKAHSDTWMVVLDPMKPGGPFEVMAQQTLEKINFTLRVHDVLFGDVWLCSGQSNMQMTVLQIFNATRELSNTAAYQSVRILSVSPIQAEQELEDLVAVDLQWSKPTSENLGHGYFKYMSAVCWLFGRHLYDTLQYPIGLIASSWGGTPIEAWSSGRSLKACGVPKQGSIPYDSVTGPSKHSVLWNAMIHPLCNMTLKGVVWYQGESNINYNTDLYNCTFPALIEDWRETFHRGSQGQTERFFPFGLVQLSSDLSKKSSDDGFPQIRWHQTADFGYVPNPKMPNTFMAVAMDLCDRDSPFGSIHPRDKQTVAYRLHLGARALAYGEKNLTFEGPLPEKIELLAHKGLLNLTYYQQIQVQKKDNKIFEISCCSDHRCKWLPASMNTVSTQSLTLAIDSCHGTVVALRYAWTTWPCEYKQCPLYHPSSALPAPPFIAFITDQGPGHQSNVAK
JMJD2C inh – inhibitors of human GASC-1 (JMJD2C) demethylase; 0.069% of 330,000 active; GST-JMJD2C(1-420) H3K9me3 demethylation, DELFIA europium; inhibition, % at 2.35 µM;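 active = more than half of a compound's replicate wells show inhibition beyond 50%, single wells judged on their own value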;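 also: signal counts dimethyl H3K9 product captured on neutravidin plate; 0% = median of DMSO wells and 100% = 0.3 times that DMSO median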
PRMT1 inh – blocks human protein arginine methyltransferase 1 | Q99873 | recombinant PRMT1, activity-based probe fluorescence polarization | inhibition, % at 2.79 µM | 1.3% of 370,000 active;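 active = inhibition above about 21% made by adding two undisclosed values, limit read from the data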
ABHD4 inh – inhibitors of mouse ABHD4 | Q8VD66 | purified mABHD4, FP-Rh probe fluorescence polarization | inhibition, % at 8.92 µM | 0.54% of 370,000 active | AID 720543;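 active = inhibition exceeding the mean over every tested compound plus 3 SD, cut at about 30% in these data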;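 also: 0% = plate median of compound wells and 100% = S159A mutant with DMSO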
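System: mouse ABHD4 enzyme, wild type / Medium: HEPES pH 7.0, NaCl, Pluronic buffer / Reagent: FP-Rh activity-based fluorescent probe / Control set: S159A mutant high control, sample median low control / Detection: fluorescence polarization with parallel and perpendicular emission, 525/598 nm / Schedule: 45 min + 60 min at 25 °C / Compound dosing: 8.92 µM, single dose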
HTRA1 inh – inhibitors of human serine peptidase HTRA1 | inhibition, % at 5.96 µM | recombinant HTRA1, FP-rhodamine activity-based probe, fluorescence polarization | AID 504803 | 0.5% of 340,000 active; in the data active = inhibition above about 36%;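 also: 0% = enzyme with DMSO and 100% = wells lacking enzyme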
PRMT1 inh conf – PRMT1 (human) inhibition, FP confirmation | recombinant His-PRMT1, activity-based probe fluorescence polarization | shares compounds with PRMT1 inh | inhibition, % at 2.79 µM | 42% of 3,300 active;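 active = mean inhibition across replicates above the hit cutoff derived for the earlier primary screen, cut at about 22% in these data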
The depositor's hits bear a star; · = no result given.

SMILES	SIAE inh	JMJD2C inh	PRMT1 inh	ABHD4 inh	HTRA1 inh	PRMT1 inh conf
c1ccc2c(c1)Nc1nccnc1S2	6	-6	49*	7	8	47*
CN1C(=O)c2cc(NC(=O)C3CC3)ccc2OC[C@H]2O[C@@H](CC(=O)NC3CCC3)CC[C@@H]21	-3	·	0	13	·	·
CC(C)[C@H](N)C(=O)N1CCC[C@@H]1C(=O)N1CCC2CCN(S(=O)(=O)c3ccccc3)CC21 (stereo partly drawn)	-4	·	4	2	·	·
Cc1ccc(-n2sc3ccccc3c2=O)cc1S(=O)(=O)N1CCCCC1	-5	-1	101*	-10	-2	84*
N#Cc1c2nc3ccccc3nc2n2cc(NC(=O)c3ccc(F)cc3)ccc12	-10	·	41*	13	3	14
COc1ccc(-c2c(C)c3ccc(O)cc3oc2=O)cc1	-4	-4	1	-7	-3	·
Cc1ccc2c(c1)N(CCCC(=O)NCc1cccs1)C(=O)CO2	3	·	-1	6	·	·
CC1Oc2ccc(C#N)cc2N(Cc2cccc(F)c2)C1=O (stereo not drawn)	-2	·	1	-1	·	·
CC(C)(C)OC(=O)N[C@@H](Cc1ccccc1)c1nnc(S(=O)(=O)Cc2ccccc2)o1	8	4	54*	22	·	21
Cn1cccc1Cc1nnc(SCC(=O)Nc2nccs2)n1C	3	-1	6	0	4	·
Cc1cc2cc(CNC(=O)c3ccc(Br)o3)ccc2n1C	-3	61	36*	-7	-1	5
CC(=O)NC(C)C(=O)N1CCCC1C(=O)N1CCCC1C(=O)NC(C)C(=O)NC1C(=O)NC(CC(C)C)C(=O)NC2CCCCNC(=O)CCC(C(=O)NC(Cc3ccc(O)cc3)C(=O)O)NC(=O)C3CCC(=O)OCC(NC(=O)C4CCCN4C(=O)C(Cc4c[nH]c5ccccc45)NC2=O)C(=O)NC(CC(=O)OC1C)C(=O)NC(Cc1c[nH]c2ccccc12)C(=O)N3 (stereo not drawn)	1	·	-1	-6	·	·
COc1cc(C(NC(C)=O)NC(C)=O)ccc1OCc1ccccc1	0	2	-3	0	-1	·
CC(=O)Nc1cncc(-c2cccc(C(=O)N3CCOCC3)c2)n1	2	·	-5	-1	·	·
CCCC(=O)N1CCC[C@]2(CC[C@@H](CCC(=O)N(CC)CC)O2)C1	-2	·	0	2	·	·
NS(=O)(=O)c1ccc(NC2=CC(c3ccc([N+](=O)[O-])cc3)N(c3ccc(S(N)(=O)=O)cc3)C2=O)cc1 (stereo not drawn)	-18	-5	27*	11	-8	3
O=C(Nc1nc(-c2ccco2)c(-c2ccco2)s1)c1ccc(F)cc1F	16	·	34*	8	8	11
Cc1cc(NC(=O)CN2CCN(c3ccc(O)cc3)CC2)no1	2	2	42*	11	-5	4
COc1ccc(C(c2nnnn2C(C)(C)C)N2CCN(C/C=C/c3ccccc3)CC2)cc1 (stereo not drawn)	-6	·	35*	-2	·	7
O=Cc1s/c(=N\S(=O)(=O)c2ccccc2)n(CCCCl)c1Cl	-6	-11	43*	3	-18	37*
CC(C)CN(C(=O)C1CC1)C1CCS(=O)(=O)C1 (stereo not drawn)	-1	69	7	-11	2	·
COc1ccccc1-n1c(SCC(=O)NC(C)(C)C)nc(O)cc1=O	1	3	5	4	0	·
COc1ccc(C(=O)/C=C/C(=O)N(CC(=O)NC2CCCCC2)CC2CCCO2)c(O)c1 (stereo not drawn)	-4	2	34*	2	-15	41*
CCS(=O)(=O)Nc1ccc2c(c1)C(=O)N(C)[C@@H]1CC[C@H](CC(=O)OC)O[C@H]1CO2	-4	·	-1	3	·	·
Cc1cc(C)n2c(Nc3ccc4c(c3)OCCO4)c(-c3cc4ccccc4o3)nc2n1	11	·	3	18	·	·
SMILES	SIAE inh	JMJD2C inh	PRMT1 inh	ABHD4 inh	HTRA1 inh	PRMT1 inh conf
COC(=O)[C@H]1C[C@@]2(C)c3ccccc3N(S(=O)(=O)c3ccccc3)[C@H]2N1C(=O)CNC1CCCCC1	3	·	2	2	·	·
C=CCN1C(=O)[C@@H](CC(=O)N2CCN(C(=O)C3CC3)CC2)[C@]2(C(=O)OCC)CCCCC/C=C/12	-2	·	2	-1	·	·
CC(C)CC1=NN2C(=N)/C(=C\c3coc4ccccc4c3=O)C(=O)N=C2S1	-19	24	34*	3	-24	48*
Cc1ccc([N+](=O)[O-])cc1NC(=O)Nc1cccc(F)c1	-26	-6	7	-11	-23	·
O=C(O)C1CSC(c2ccco2)N1 (stereo not drawn)	7	-27	27*	15	11	32*
COCc1cc(N2CCN(C(=O)OC(C)(C)C)C[C@H]2C)ccc1N1CC[C@@H](O)C1	4	·	66*	26	·	9
O=C(Cc1ccc(S(=O)(=O)N2CCOCC2)s1)Nc1nc2c(s1)CCCC2	5	-1	29*	9	-6	4
O=[N+]([O-])c1cccc(/C=N/n2c(COc3ccccc3)n[nH]c2=S)c1	11	6	11	2	-6	·
COc1ccc(CN2C(=O)CCCC2(C)c2nnnn2-c2c(C)cccc2C)cc1OC (stereo not drawn)	-2	·	0	2	·	·
NC(=S)Nc1ccc(F)c(F)c1F	8	-13	1	-1	4	·
Cc1cccc(NC(=O)CN2C(=O)N/C(=C/c3ccc(C)o3)C2=O)c1	6	1	65*	12	2	50*
Cc1cccc(C(=O)OCC(=O)NC(C)CCc2ccccc2)c1 (stereo not drawn)	-5	-11	6	9	-14	·
CN1CCCCC(NC(=O)CCCl)C1=O (stereo not drawn)	-5	·	4	-4	·	·
CC(C)(C)c1cc(C(=O)N/N=C/c2ccc(F)cc2)n(-c2ccccc2)n1	1	-1	2	-5	-21	·
O=C(CCc1ccccc1)c1ccc2c(c1)OCCCO2	-3	44	3	0	-20	·
Cc1noc(C)c1S(=O)(=O)NC(=O)C1(C)CCN1C(=O)CC(c1ccccc1)c1ccccc1 (stereo not drawn)	1	·	-4	5	·	·
CN(C(=O)c1sc2nc(N3CCOCC3)c3c(c2c1N)CCCC3)c1ccccc1	1	-4	26*	11	-7	17
Cc1cc(=O)[nH]c(SCn2nnc3ccccc3c2=O)n1	2	-2	31*	-8	-6	6
C[C@@H](CO)N(CCc1cn(Cc2ccccc2)nn1)S(=O)(=O)c1ccccc1Br	-4	·	1	5	·	·
